Published values of several laboratories.
Target: TGF-beta receptor type-2 (TGFBR2, Homo sapiens, UniProt P37173)

Cc1nc(C2CCN(C(=O)c3ccc(OC(F)(F)F)cc3N)CC2)c2ncc(N3CCN(C)CC3)cc2n1 — remaining binding (cell-free assay; competition with immobilised ligand; 1 µM): 93%
CC(C)(C)c1nc(-c2cccc(NS(=O)(=O)c3c(F)cccc3F)c2F)c(-c2ccnc(N)n2)s1 — remaining activity (enzyme activity; inhibitor; radiometric; 1 µM): 42%
Cc1ccc(Nc2nccc(N(C)c3ccc4c(C)n(C)nc4c3)n2)cc1S(N)(=O)=O — remaining signal (cell-free assay; 0.5 µM): 100%
NS(=O)(=O)c1cc(NC(=O)Cc2ccccc2)ccc1Oc1cccc(Cl)c1 — remaining binding (cell-free assay; competition with immobilised ligand; 1 µM): 87%
CNC(=O)c1cc(Oc2ccc(NC(=O)Nc3ccc(Cl)c(C(F)(F)F)c3)cc2)ccn1 — remaining signal (cell-free assay; 0.5 µM): 99.9%
CCC(=O)N[C@@H]1CC[C@H](C(=O)N(C)c2ccc(-c3nc4ccccc4o3)cc2)C1 — remaining binding (cell-free assay; competition with immobilised ligand; 1 µM): 100%
Cc1sc(C(=O)NC2COC2)cc1-n1cc(NC(=O)Nc2c(F)cccc2Cl)cn1 — remaining activity (enzyme activity; inhibitor; 10 µM): 86.8%
COc1cc(Cl)c(C(=O)N[C@@H](CN[C@H]2CC[C@@H](N)CC2)Cc2ccc(C#N)cc2)cc1-c1ccc(CN[C@H](C)c2ccc(C)cc2)o1 — remaining activity (enzyme activity; inhibitor; 1 µM): 94%
O=C1NC(=O)c2cc(Nc3ccc(F)cc3)c(Nc3ccc(F)cc3)cc21 — remaining signal (cell-free assay; 0.5 µM): 85.2%
O=C(Nc1cccnn1)N1CC(C/C=C/c2cncc(Oc3ccc(C(F)(F)F)cn3)n2)C1 — remaining binding (cell-free assay; competition with immobilised ligand; 1 µM): 100%
Nc1ncnc2occ(-c3ccc(NC(=O)Nc4cc(C(F)(F)F)ccc4F)cc3)c12 — remaining signal (cell-free assay; 20 µM): 99%
COc1cc2c(N3CCN(C(=O)Nc4ccc(OC(C)C)cc4)CC3)ncnc2cc1OCCCN1CCCCC1 — remaining signal (cell-free assay; 0.5 µM): 102%
